# Experimental data from article PMC4207575 (International Journal of Nanomedicine, 2014).
# No end group written: not given here.
# Set-up: species or system Kunming mice
# Conditions: mouse, in vivo, iv, 5 mg/kg
# Summary of the method: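 Kunming mice (10 weeks, 18–22 g), two groups of six; free or nanoparticle-loaded peptide at matched peptide dose by tail-vein injection. Tail-vein blood (20 μL) drawn at intervals into heparinized micropipettes and mixed with PBS; residue taken up in 50% acetonitrile/0.1% TFA. C18 HPLC at 40°C, water/acetonitrile (0.1% TFA) gradient, 280 nm, thymopentin internal standard; plasma calibration 0.195313–25 μg/mL, 1/x2 weighting. Noncompartmental analysis; mean ± SD.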
substance,measurement,value
HSDAVFTDNYTRLRKQVAAKKYLQSIKNKRY-NH2 (C-terminus assumed) [BAY 55-9837],AUC(0-t),2680 ± 160 ng·h/mL
same,clearance,0.733 mL/min
same,half-life,19.2 ± 3.6 min
